According to PubChem BioAssay AID504933 (The Scripps Research Institute Molecular Screening Center, 2011):
pIC50: −log10 of the molar value.

Molecular target: Nuclear receptor subfamily 5 group A member 2 (Homo sapiens) (UniProt O00482)
Assay: StAR luciferase signal decrease with LRH-1 – cell-based, StAR promoter, luminescence, assay provider, powder samples, LRH-1 inverse agonist project, late-stage follow-up (AID 504933)
Conditions: HEK293T LRH1 + StAR-luciferase reporter, 20 h
Summary of the method: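 Test system – HEK293T with LRH1 plus StAR luciferase reporter · Detection – luciferase reporter luminescence · Evaluation – IC50 from four-parameter sigmoidal fit of inhibition versus DMSO wells · Controls – DMSO vehicle-treated wells as normalisation reference · Dosing – 9-point curve up to 10 µM, single 10 µM · Schedule – 24 h bulk transfection before re-plating, then 20 h compound exposure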

Nuclear receptor subfamily 5 group A member 2 (Homo sapiens), sequence (O00482 whole entry, looked up): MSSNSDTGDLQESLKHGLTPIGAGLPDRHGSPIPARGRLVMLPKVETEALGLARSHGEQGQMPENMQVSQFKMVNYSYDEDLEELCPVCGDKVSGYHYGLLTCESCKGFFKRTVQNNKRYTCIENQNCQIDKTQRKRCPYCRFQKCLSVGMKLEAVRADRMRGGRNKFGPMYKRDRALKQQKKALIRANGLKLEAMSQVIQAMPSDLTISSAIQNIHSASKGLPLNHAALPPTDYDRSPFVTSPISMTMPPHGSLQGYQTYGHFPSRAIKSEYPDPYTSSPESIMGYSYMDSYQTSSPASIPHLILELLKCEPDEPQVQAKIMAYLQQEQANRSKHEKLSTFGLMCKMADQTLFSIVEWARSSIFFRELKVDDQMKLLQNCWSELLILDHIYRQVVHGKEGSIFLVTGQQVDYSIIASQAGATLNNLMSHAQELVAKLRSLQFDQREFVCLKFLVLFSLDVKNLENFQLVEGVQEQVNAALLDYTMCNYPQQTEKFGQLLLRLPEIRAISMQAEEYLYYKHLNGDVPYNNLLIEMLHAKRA

Compound | pIC50
O=c1cc(N2CCN(c3cccc(C(F)(F)F)c3)CC2)[nH]c(=O)n1C1CCCCC1 | 5.67
O=c1cc(N2CCN(c3cccc(Cl)c3)CC2)[nH]c(=O)n1C1CCCCC1 | 5.69
